Assay results of several laboratories.
Compare with care: the assays were run in different laboratories.
Target: Mitogen-activated protein kinase 7 (MAPK7, Homo sapiens, UniProt Q13164)

CCN1CCN(Cc2ccc(C(=O)Nc3ccc(C)c(Oc4ccc5c(c4)CC(=O)N5)c3)cc2C(F)(F)F)CC1  remaining binding (binding; competition with immobilised ligand; 1 µM): 100%
O=C(NS(=O)(=O)c1ccc(NCC2CCOCC2)c([N+](=O)[O-])c1)c1ccc(N2CCN(Cc3ccc(C(F)(F)F)cc3-c3ccc(Cl)cc3)CC2)cc1Oc1cnc2[nH]ccc2c1  remaining binding (cell-free assay; competition with immobilised ligand; 1 µM): 100%
O=C(c1ccc(Nc2ncc(Cl)c(-c3ccc(Cl)s3)n2)cc1)N1CCC(N2CCCC2)CC1  remaining binding (binding; competition with immobilised ligand; 1 µM): 7.1%
COc1ccnn2ncc(-c3ccnc(N(C)C)n3)c12  remaining binding (binding; 1 µM): 100%
C=CC(=O)N1CCC(C(=O)NCC(=O)N2CCN(c3nc(-c4cnc(N)nc4C(F)F)nc(N4CCOCC4)n3)CC2)CC1  remaining binding (binding; competition with immobilised ligand; 1 µM): 100%
CN(CCCC(F)(F)F)c1nccc(-c2cnn3ncccc23)n1  remaining binding (binding; 1 µM): 100%
COc1ccc2c(O[C@@H]3C[C@H]4C(=O)N[C@]5(C(=O)O)CC5/C=C\CCCCC[C@H](NC(=O)OC5CCCC5)C(=O)N4C3)cc(-c3csc(NC(=O)C(C)C)n3)nc2c1C (stereo partly shown)  remaining binding (cell-free assay; competition with immobilised ligand; 1 µM): 100%
CN(C)c1nccc(-c2cnc3ncccn23)n1  remaining binding (binding; 1 µM): 92%
O=C(NCC1CCOCC1)c1n[nH]cc1NC(=O)c1c(F)cccc1F  remaining binding (binding; competition with immobilised ligand; 1 µM): 90%
FC(F)(F)c1ccc2c(c1)nc(-c1cccnc1)n2C1CC1  remaining binding (cell-free assay; competition with immobilised ligand; 1 µM): 100%
N[C@@H]1CCN(c2nccc(-c3cnn4ncccc34)n2)C1  remaining binding (binding; 1 µM): 100%
O=C(c1ccc(Nc2nccc(-c3cc4ccccc4s3)n2)cc1)N1CCC(N2CCCC2)CC1  remaining binding (binding; competition with immobilised ligand; 1 µM): 100%
COc1cnc(Nc2cccc(S(N)(=O)=O)c2)nc1N1CCN(c2ccccc2)CC1  remaining binding (binding; competition with immobilised ligand; 1 µM): 100%
CS(=O)(=O)N1CCCC(NC(=O)[C@H](CCC2CCCCC2)NC(=O)c2ccc(CNC(=O)c3cnc4ccccn34)cc2)C1 (stereo partly shown)  remaining binding (cell-free assay; competition with immobilised ligand; 0.1 µM): 94%
O=C(NCCCN1CCOCC1)c1ccc(Nc2nccc(-c3cc4ccccc4s3)n2)cc1  remaining binding (binding; competition with immobilised ligand; 1 µM): 87%
N#Cc1ccc(Nc2ccc3[nH]c(=O)[nH]c3c2)c(Cl)c1  remaining binding (cell-free assay; competition with immobilised ligand; 1 µM): 100%
Cc1cnn2ncc(-c3ccnc(N(C)C)n3)c2c1  remaining binding (binding; 1 µM): 96%
CN([C@@H]1CCc2c(CC(=O)O)c3ccccc3n2C1)S(=O)(=O)c1ccc(F)cc1  remaining binding (cell-free assay; competition with immobilised ligand; 1 µM): 100%
CN(c1nccc(-c2cnn3ncccc23)n1)C1CC1  remaining binding (binding; 1 µM): 100%
COc1ncc2cc3ccccc3nc2c1C#N  remaining binding (cell-free assay; competition with immobilised ligand; 5 µM): 100%
C[C@@H]1CCN(c2nccc(-c3cnn4ncccc34)n2)C1  remaining binding (binding; 1 µM): 100%
Cc1noc([C@H]2C[C@@H](c3ccc(C(F)(F)F)cc3)CN(C(=O)N3CCS(=O)(=O)C3)C2)n1  remaining binding (cell-free assay; competition with immobilised ligand; 1 µM): 87%
